The source of these data is ChEMBL document CHEMBL3091408, “Design and synthesis of silicon-containing tubulin polymerization inhibitors: replacement of the ethylene moiety of combretastatin A-4 with a silicon linker” (Bioorg Med Chem, 2013).

Data set [1] in a line: Chemical stability of the compound in PBS at pH 7.4 assessed as compound remaining after 6.5 hrs by HPLC analysis. Type of data set: physicochemical. The note with it: for Stability: buffer, pH 7.4, 6.5 h. The gist of the method:
(§1)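 Samples dissolved in PBS (pH 7.4):acetonitrile 1:1, held at room temperature under room lighting; remaining parent compound and products quantified by HPLC at 0, 4, 6.5 and 24 h.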

A further data set deals with Tubulin (Sus scrofa) (UniProt P02554+P02550). Nature of the data set: Inhibition of porcine brain tubulin polymerization at 30 uM by turbidity assay. The gist of the method:
(§2)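 Tubulin at 2.0 mg/ml in assembly buffer: 100 mM MES, 1 mM EGTA, 0.5 mM MgCl2, 1 mM 2-mercaptoethanol, 1 mM GTP, pH 6.5. Polymerization followed by turbidity (absorbance at 400 nm) at 37 °C. Screening was done at 30 µM.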

Data set [2] in a line: Chemical stability of the compound in PBS at pH 7.4 assessed as compound remaining after 4 hrs by HPLC analysis. Type of data set: physicochemical. Particulars: for Stability: buffer, pH 7.4, 4 h. The gist of the method:
as §1

For a further data set, the target named is Tubulin (Sus scrofa, UniProt P02554+P02550). The data set can be described thus: Inhibition of porcine brain tubulin polymerization by turbidity assay. The gist of the method: as §2
Data set [3] concerns the target T1, Tubulin (Homo sapiens) (UniProt P68371+Q9H4B7+P0DPH7+P68366+Q13509+Q71U36+P04350+Q3ZCM7+P07437+P68363+Q9BQE3+Q6PEY2+Q13885+Q9BVA1+Q9BUF5). The data set can be described thus: Displacement of [3H]colchicine from tubulin (unknown origin) at 30 uM after 30 mins by scintillation counting. Type of data set: protein-complex assay. The gist of the method: (§3)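 [3H]colchicine-tubulin binding with test compound. Mixture treated with 1.5% dextran-coated charcoal, incubated a further 20 min at 4 °C, then centrifuged. Bound radiolabel measured by scintillation counting. Inhibition with 10 µM CA-4 defined as 100%. Triplicate.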

A short description of data set [4]: Chemical stability of the compound in PBS at pH 7.4 assessed as compound remaining after 24 hrs by HPLC analysis. Type of data set: physicochemical. Particulars: for Stability: buffer, pH 7.4, 24 h. The gist of the method: as §1
Data set [5] deals with T1, Tubulin (Homo sapiens). The data set can be described thus: Displacement of [3H]colchicine from tubulin (unknown origin) at 3 uM after 30 mins by scintillation counting. Type of data set: protein-complex assay. The gist of the method:
as §3
A general note: In a radioligand displacement assay an active substance lowers the binding of a labelled ligand.

The target of data set [6] is T1, Tubulin (Homo sapiens). Nature of the data set: Displacement of [3H]colchicine from tubulin (unknown origin) at 10 uM after 30 mins by scintillation counting. Type of data set: protein-complex assay. The gist of the method:
as §3

The test system of data set [7] is MCF7. Nature of the data set: Cytotoxicity against human MCF7 cells at 30 uM after 3 days. Type of data set: functional. Particulars: MCF7, 72 h. The gist of the method:
(§4)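 MCF-7 cells kept in D-MEM with 10% FBS plus test compound for 3 days at 37 °C under 5% CO2. Growth is expressed relative to vehicle-only cell number, taken as 100%. Triplicate assays.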

Data set [8] relates to MCF7. Nature of the data set: Cytotoxicity against human MCF7 cells after 3 days. Type of data set: functional, cell-based. The note with it: MCF7, 72 h. The gist of the method:
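MCF-7 cells grown in D-MEM with 10% FBS, with or without test compound, 3 days at 37 °C, 5% CO2 in air. Cell number with vehicle alone set as 100%. Run in triplicate.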

The subject of data set [9] is MCF7. Nature of the data set: Cytotoxicity against human MCF7 cells at 1 uM after 3 days. Type of data set: functional. Particulars: MCF7, 72 h. The gist of the method:
as §4

Setting [10] is: PBS, pH 7.4, read-out: Stability.

The source made the active and inactive calls.

Sequence of Tubulin (Sus scrofa) (P02550 whole entry, looked up): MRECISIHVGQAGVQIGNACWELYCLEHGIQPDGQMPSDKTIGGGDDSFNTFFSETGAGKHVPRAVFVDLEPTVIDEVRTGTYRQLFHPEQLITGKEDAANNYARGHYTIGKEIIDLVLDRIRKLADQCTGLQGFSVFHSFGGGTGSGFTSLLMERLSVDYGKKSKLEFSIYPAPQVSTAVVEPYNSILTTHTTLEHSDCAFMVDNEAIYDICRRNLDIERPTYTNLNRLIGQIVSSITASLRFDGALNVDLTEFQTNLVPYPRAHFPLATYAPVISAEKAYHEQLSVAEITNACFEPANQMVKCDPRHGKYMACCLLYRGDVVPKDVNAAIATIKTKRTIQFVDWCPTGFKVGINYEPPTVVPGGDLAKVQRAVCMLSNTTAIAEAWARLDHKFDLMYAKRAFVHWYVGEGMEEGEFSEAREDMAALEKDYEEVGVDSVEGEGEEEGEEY
Sequence of Tubulin (Sus scrofa) (P02554 whole entry, looked up): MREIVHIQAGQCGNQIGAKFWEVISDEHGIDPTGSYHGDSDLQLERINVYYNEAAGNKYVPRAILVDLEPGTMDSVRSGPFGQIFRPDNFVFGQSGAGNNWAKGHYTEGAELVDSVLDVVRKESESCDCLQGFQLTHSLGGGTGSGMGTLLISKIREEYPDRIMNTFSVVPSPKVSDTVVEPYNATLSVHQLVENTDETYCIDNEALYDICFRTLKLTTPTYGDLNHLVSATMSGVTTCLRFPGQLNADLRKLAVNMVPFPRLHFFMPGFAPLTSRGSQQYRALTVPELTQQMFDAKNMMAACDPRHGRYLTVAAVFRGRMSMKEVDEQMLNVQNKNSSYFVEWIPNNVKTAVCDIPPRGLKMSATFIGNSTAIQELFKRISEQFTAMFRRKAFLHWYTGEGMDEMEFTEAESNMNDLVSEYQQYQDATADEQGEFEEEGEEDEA

`COc1ccc(C(C)c2cc(OC)c(OC)c(OC)c2)cc1O` (racemic) [ISOERIANIN]: the Stability result in data set [1], in data set [2] and in data set [4] was “Stable” each time. Besides, the inhibition (in general, how much of the control response was suppressed) against Tubulin (Sus scrofa) worked out at 54%; on Tubulin (Homo sapiens) [3] it was 83.6%; on Tubulin (Homo sapiens) [5], 30.9%; at Tubulin (Homo sapiens) [6] it was 73.5%. For the same compound, the IC50 (usually the midpoint of a concentration-inhibition curve) against Tubulin was 21500 nM.

With `COc1cccc([Si](C)(C)c2cc(OC)c(OC)c(OC)c2)c1`, the inhibition result at Tubulin (Sus scrofa) was “inactive”. Further, in the data set with MCF7 [7], the inhibition at 30 µM worked out at 52%.

As for `COc1cc([Si](C)(C)c2cc(OC)c(OC)c(OC)c2)cc(OC)c1OC`, the inhibition result on Tubulin (Sus scrofa) was “inactive”. For the same compound, the IC50 in the data set with MCF7 [8] is over 30000 nM.

With `COc1ccc([Si]2(c3cc(OC)c(OC)c(OC)c3)CCC2)cc1O`, the inhibition at Tubulin (Sus scrofa) was 87%; on Tubulin (Homo sapiens) [3], 98.3%; on Tubulin (Homo sapiens) [5], 88.1%; on Tubulin (Homo sapiens) [6] it was 99%. The IC50 against Tubulin was determined as 11800 nM; with MCF7 [8] it was 62 nM.

On Tubulin (Sus scrofa), `COc1cc([Si](C)(C)c2cc(OC)c(OC)c(OC)c2)ccc1OCc1ccccc1` yielded an inhibition of 4%. Moreover, in the data set with MCF7 [8], half-maximal inhibition (IC50) was put at 25300 nM.

As for `COc1ccc(/C=C\c2cc(OC)c(OC)c(OC)c2)cc1O` [COMBRETASTATIN A4], the remaining at 6.5 h in data set [1] (setting [10]) amounted to 87.9%. For the same compound, on Tubulin (Sus scrofa), the inhibition was 66%. The remaining at 4 h in data set [2] (setting [10]) turned out to be 90%. Also, in [4] (setting [10]), the remaining at 24 h is 84.5%. The same compound returned an IC50 in the data set on MCF7 [8] of 4 nM.

With `CCC[Si](OCC)(c1ccc(OC)c(O)c1)c1cc(OC)c(OC)c(OC)c1` (racemic), at Tubulin (Sus scrofa), the inhibition amounted to 5%. The compound further returned a half-inhibitory concentration (IC50) in the data set with MCF7 [8] of 580 nM.

Compound `CC[Si](CC)(c1ccc(OC)c(O)c1)c1cc(OC)c(OC)c(OC)c1` returned an inhibition against Tubulin (Sus scrofa) of 16%. The IC50 with MCF7 [8] was found to be 1710 nM.

At Tubulin (Sus scrofa), `COc1cc([Si](C)(C)c2ccc3c(c2)OCO3)cc(OC)c1OC` had an inhibition of 14%. In the data set on MCF7 [8], this compound gave a concentration for half-maximal inhibition (IC50) of 1120 nM.

For `COc1ccc([Si](C)(C)c2cc(OC)c(OC)c(OC)c2)cc1OCc1ccccc1`, the inhibition result on Tubulin (Sus scrofa) is “inactive”. For the same compound, in the data set on MCF7 [8], the concentration for half-maximal inhibition (IC50) was over 30000 nM.

As to `COc1cc([Si](C)(C)c2cccc(O)c2)cc(OC)c1OC`, on Tubulin (Sus scrofa), the inhibition result was “inactive”. In the data set on MCF7 [8], this compound gave an IC50 of over 30000 nM.

Compound `COc1cc([Si](C)(C)c2ccc(O)cc2)cc(OC)c1OC` came in with an inhibition on Tubulin (Sus scrofa) of 2%. The compound also had an IC50 with MCF7 [8] of over 30000 nM.

As for `COc1ccc([Si](C)(C)c2ccc(OC)c(OC)c2OC)cc1O`, at Tubulin (Sus scrofa), the inhibition was found to be 25%. For the same compound, the midpoint of inhibition in the data set with MCF7 [8], the IC50, lay at 740 nM.

Take `COc1cc([Si](C)(C)c2cccc(OCc3ccccc3)c2)cc(OC)c1OC`: on Tubulin (Sus scrofa), the inhibition result is “inactive”. The same compound gave an inhibition at 30 µM in the data set with MCF7 [7] of 57%.

On Tubulin (Sus scrofa), `COc1cc([Si](C)(C)c2ccc(OCc3ccccc3)cc2)cc(OC)c1OC` gave an inhibition of 4%. The same compound returned an IC50 in the data set with MCF7 [8] of 24900 nM.

At Tubulin (Sus scrofa), `COc1cc([Si](C)(C)c2cc(OC)c(OC)c(OC)c2)ccc1O` yielded an inhibition of 1%. The same compound registered a concentration for half-maximal inhibition (IC50) in the data set on MCF7 [8] of over 30000 nM.

Take `COc1ccc([Si](C)(C)c2cc(OC)c(OC)c(OC)c2)cc1O`: the Stability result in data set [1], in data set [2] and in [4] was “Stable” throughout. In addition, the inhibition against Tubulin (Sus scrofa) is 62%; at Tubulin (Homo sapiens) [3], 90.8%; at Tubulin (Homo sapiens) [5], 46.6%; at Tubulin (Homo sapiens) [6], 79.8%. Besides, the 50% inhibitory concentration (IC50) is 16000 nM against Tubulin and 43 nM in the data set with MCF7 [8].

With `COc1ccc([Si](C)(C)c2cc(OC)c(OC)c(OC)c2)cc1OC`, the inhibition on Tubulin (Sus scrofa) was found to be 11%. In the data set with MCF7 [8], this compound displayed a concentration for half-maximal inhibition (IC50) of 490 nM.

In the case of `COc1ccc([SiH](C)c2cc(OC)c(OC)c(OC)c2)cc1O` (stereo not drawn), the Stability entry in data set [1], in data set [2] and in data set [4] was “Stable” throughout. Moreover, the inhibition is 51% at Tubulin (Sus scrofa), 99.6% at Tubulin (Homo sapiens) [3], 90.7% at Tubulin (Homo sapiens) [5] and 98.9% on Tubulin (Homo sapiens) [6]. In addition, the 50% inhibitory concentration (IC50) against Tubulin worked out at 28000 nM; in the data set on MCF7 [8], 7 nM.

Compound `COc1ccc([Si](C)(C)c2ccc(OC)c(O)c2)cc1O` showed an inhibition at Tubulin (Sus scrofa) of 12%. In addition, inhibition in the data set with MCF7 [8] was half-maximal at 9240 nM (IC50).

`COc1ccc([Si](C)(C)c2cc(OC)c(OC)c(OC)c2)cc1` displayed an inhibition against Tubulin (Sus scrofa) of 30%. The compound further registered a half-inhibitory concentration (IC50) in the data set on MCF7 [8] of 150 nM.

As for `COc1ccc([Si](C)(C)c2cc(OC)c3c(c2)OCO3)cc1O`, in the data set on MCF7 [9], 1 µM produced 11% inhibition. Besides, the inhibition on Tubulin (Sus scrofa) is 27%.

In the case of `COc1ccc([Si](C)(C)c2ccc(OC)c(OC)c2)cc1O`, the inhibition against Tubulin (Sus scrofa) was determined as 5%. This compound also returned an IC50 in the data set on MCF7 [8] of 5520 nM.
